Measured values from different studies.
Target: Mitogen-activated protein kinase kinase kinase 9 (MAP3K9, Homo sapiens, UniProt P80192)

NS(=O)(=O)c1ccc(CNc2nc(Nc3cccc(CN4CCOCC4)c3)ncc2C2CC2)cc1 — remaining activity (enzyme activity; inhibitor; radiometric; 1 µM): 72%
CNC(=O)Nc1ccc2c(c1)[C@@]1(CC2)OC(=O)N(CC(=O)N(Cc2ccc(F)cc2)[C@@H](C)C(F)(F)F)C1=O — remaining binding (cell-free assay; competition with immobilised ligand; 1 µM): 100%
COc1cccc2c(NCc3ccccc3)nc(-n3c(N)nc4ccccc43)nc12 — inhibition (target engagement in cells; inhibitor; chemoproteomics; 20 mM): 11.3%
Oc1cccc(-c2nc(N3CCOCC3)c3oc4ncccc4c3n2)c1 — remaining signal (cell-free assay; 0.5 µM): 103%
CN(c1ccnc(CNc2nc(Nc3ccc4c(c3)CC(=O)N4)ncc2C(F)(F)F)n1)S(C)(=O)=O — remaining binding (cell-free assay; competition with immobilised ligand; 1 µM): 41%
O=C(Nc1cnn(-c2csc(C(=O)NC3COC3)c2)c1)Nc1ccccc1Cl — remaining activity (enzyme activity; inhibitor; 5 µM): 95.1%
C[C@@H]1CN(c2cc(-c3nn(C)c4ccc(OC5(C)CC5)cc34)ncn2)C[C@H](C)O1 — remaining binding (cell-free assay; competition with immobilised ligand; 1 µM): 100%
N#CCCc1ccc2c(c1)-c1[nH]c3ccc([N+](=O)[O-])cc3c1CC(=O)N2 — remaining signal (cell-free assay; 0.5 µM): 18.2%
O=C(NCCCNc1nc(Nc2cccc(CN3CCOCC3)c2)ncc1C1CC1)C1CCC1 — remaining activity (enzyme activity; inhibitor; radiometric; 1 µM): 19%
Cc1cc(NC(=O)c2cccc3cc(-c4cccc5[nH]nc(N)c45)ccc23)ccc1F — activity vs control (enzyme activity; inhibitor; 0.1 µM): 96%
NS(=O)(=O)c1ccc(CNc2ccnc(Nc3cccc(NC(=O)N4CCCC4)c3)n2)cc1 — remaining activity (enzyme activity; inhibitor; radiometric; 1 µM): 86%
Nc1ncnc2occ(-c3ccc(NC(=O)Nc4cc(C(F)(F)F)ccc4F)cc3)c12 — remaining signal (cell-free assay; inhibitor; 20 µM): 2%
Cc1ccc(C(=O)NCc2ccsc2)cc1C#Cc1cn(C(C)C)c2ncnc(N)c12 — activity vs control (enzyme activity; inhibitor; 1 µM): 25%
COc1cc2ncnc(Nc3ccc(Oc4ccccc4)cc3C)c2cc1OC — inhibition (enzyme activity; inhibitor; 1 µM): 9%
O=C(Nc1cccc(Nc2ncc(Br)c(NCCc3cnc[nH]3)n2)c1)N1CCCC1 — remaining activity (enzyme activity; inhibitor; radiometric; 1 µM): 5%
Cn1c(=O)n(-c2ccc(C(C)(C)C#N)cc2)c2c3cc(-c4cnc5ccccc5c4)ccc3ncc21 — remaining activity (enzyme activity; inhibitor; 10 µM): 67%
Cc1nn(CC(F)(F)F)cc1Nc1nccc(NCCCNC(=O)C2CCC2)n1 — remaining activity (enzyme activity; inhibitor; radiometric; 1 µM): 85%
C=CC(=O)Nc1cc(Nc2nccc(Nc3cc(Cl)c(F)cc3C(C)(C)O)n2)c(OC)cc1N1CC[C@@H](N(C)C)C1 — inhibition (enzyme activity; inhibitor; 1 µM): 33%
Cc1nn(CC(F)(F)F)cc1Nc1ncc(Br)c(NCc2ccc(S(N)(=O)=O)cc2)n1 — remaining activity (enzyme activity; inhibitor; radiometric; 1 µM): 80%
C[C@H](c1ccnc(Nc2nc3ccc(-c4cc(N(C)C)ncn4)cc3[nH]2)c1)N1CCN(C(=O)CC(F)(F)F)CC1 — remaining binding (cell-free assay; competition with immobilised ligand; 0.1 µM): 100%
CCOc1cc(-c2nncn2C)ccc1Nc1ncc2cc(C)nc(NCC(C)(C)C)c2n1 — inhibition (enzyme activity; inhibitor; FRET; 1 µM): 38%
CNC(=O)c1cc(Oc2ccc(NC(=O)Nc3ccc(Cl)c(C(F)(F)F)c3)cc2)ccn1 — inhibition (enzyme activity; inhibitor; 10 µM): 23%
Cc1nc(N2CC[C@@H](O)C2)ncc1-c1cc(C(F)(F)F)cc2[nH]ncc12 — remaining binding (binding; competition with immobilised ligand; 1 µM): 100%
O=C(NCCCNc1nc(Nc2cccc(NC(=O)N3CCCC3)c2)ncc1I)c1cccs1 — remaining activity (enzyme activity; inhibitor; radiometric; 1 µM): 4%
Cc1c(C(=O)O)cc(-c2ccc(C3CCNCC3)cc2)c2ccc(-c3ccc(C(F)(F)F)cc3)cc12 — remaining binding (binding; competition with immobilised ligand; 1 µM): 92%
O=C1NC(=O)c2cc(Nc3ccc(F)cc3)c(Nc3ccc(F)cc3)cc21 — remaining signal (cell-free assay; 0.5 µM): 102%
O=C(O)[C@H]1[C@H](Cn2nnc3ccccc3c2=O)CC[C@@H]1C(=O)c1ccc(OCCC2CCOCC2)cc1 — remaining binding (cell-free assay; competition with immobilised ligand; 1 µM): 81%
Cc1ccc(Nc2nccc(N(C)c3ccc4c(C)n(C)nc4c3)n2)cc1S(N)(=O)=O — inhibition (enzyme activity; inhibitor; 10 µM): 92%
CO[C@H]1CC[C@H](CNc2ccc(S(=O)(=O)NC(=O)c3ccc(N4CCN(CC5=C(c6ccc(Cl)cc6)CC(C)(C)CC5)CC4)cc3Oc3cnc4[nH]ccc4c3)cc2[N+](=O)[O-])CC1 — remaining binding (cell-free assay; competition with immobilised ligand; 1 µM): 84%
c1cc(CN2CCOCC2)cc(Nc2ncc(C3CC3)c(NCCc3c[nH]cn3)n2)c1 — remaining activity (enzyme activity; inhibitor; radiometric; 1 µM): 7%
